# Bioassay records: PubChem BioAssay, several laboratories
# UPR CHOP act – activators of apoptotic arm of unfolded protein response (CHOP); activation, % at 10 µM; AID 449763; CHO-CHOP luciferase reporter, UPR activation, luminescence; percent of tunicamycin response over DMSO baseline; 0.34% of 330,000 active;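 active means at 10 µM dose, activation of 40% or more, normalized to positive control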;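 further: 100% = tunicamycin at 10 µg/mL and 0% = DMSO alone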
#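 Assay system: CHO cells with stable CHOP pathway luciferase reporter; Buffer or medium: F12 plus 10% serum; Times: 16-18 h cell attachment, then 6 h compound exposure, 37 °C; Signal: luciferase luminescence; Read-out basis: percent activation relative to tunicamycin control; Control set: tunicamycin high control, DMSO low control.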
# UPR XBP1 act – adaptive UPR (XBP1) activation | CHO-XBP1 luciferase reporter, IRE1-XBP1 UPR activation, luminescence; percent of tunicamycin response, DMSO as zero | activation, % at 20 µM | 0.33% of 330,000 active | AID 463104;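 active means versus positive control, 20 µM dose yields 30% or more activation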;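 further: 100% = tunicamycin at 10 µg/mL and 0% = DMSO only wells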
#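 Assay system: IRE1-XBP1 luciferase reporter CHO line. Input: 1000 cells/well. Buffer or medium: F12 with 10% serum. Doses: 20 µM, 1% DMSO. Times: overnight seeding at 37 °C, 6 h compound treatment at 37 °C. Technique: Steady-Glo luciferase glow luminescence, 10 min after reagent addition.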
# MPTP inh – blocks calcium-induced mitochondrial swelling. isolated mouse mitochondria, Ca2+ swelling absorbance, 30 min. inhibition, % at 10 µM. 1.4% of 360,000 active. AID 602449;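 active means inhibition of 50% or more, scaled per plate between neutral and stimulator controls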;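 further: 0% = DMSO wells given calcium and 100% = 1 mM EGTA wells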
# NR3A LBD binder – modulators (binders) of human NR3A ligand-binding domain. AID 1259313. Tm shift relative to glycine control, % at 25 µM. NR3A LBD differential scanning fluorimetry, Tm shift; 0% = protein alone, 100% = glycine-bound protein. 2.5% of 340,000 active;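 active means melting temperature shift of at least 10% of the positive control shift, at one fixed dose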
# CHOP inhibitor – inhibitors of CHOP induction in ER stress response; CHO-K1 CHOP-promoter luciferase, tunicamycin-induced, 15-18 h; inhibition, % at 10 µM; 3.8% of 220,000 active; AID 2732;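 active means compounds that reduced the stress-induced luciferase reporter signal by more than about 70% of percent inhibition, limit read from the data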;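 further: 0% = tunicamycin plus vehicle and 100% = wells without tunicamycin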
# aDG glyco up – increases alpha dystroglycan glycosylation; Pro5-aDG cells, alpha-DG glycosylation AlphaScreen (IIH6); 0% Pro5, 100% B10-LARGE cell signal; activation, % at 10 µM; 0.22% of 360,000 active; AID 624168;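 active means activation of at least 8% versus controls, or a plate z-score of at least 8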;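 further: Pro5 are CHO cells carrying HIG-tagged alpha-DG that lacks glycosylation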
# * hit, by the source's call; nt = no result shown. Only some compounds are listed: those with a hit (about 5.6% of all), similar ones and a draw of the others.
SMILES,UPR CHOP act,UPR XBP1 act,MPTP inh,NR3A LBD binder,CHOP inhibitor,aDG glyco up
CN(Cc1ccccc1F)c1ncnc2sccc12,3,-1,-2,2,nt,0
Cc1ccc(S(=O)(=O)/N=C(/Nc2cccc3ccccc23)c2ccc(F)cc2)cc1,3,-5,2,-14,nt,0
Oc1[nH]c2ccccc2c1N=Nc1ccccc1F,9,6,5,8,91*,0
O=C(NC(=S)NNC(=O)c1ccccc1O)c1ccco1,nt,nt,0,-10,2,0
CCN(CC)C(=O)Cn1cc(C(=O)C(=O)N(C)C2CCN(C)CC2)c2ccccc21,0,-2,0,1,nt,0
CC(C)Cn1c(N)c(C(=O)COC(=O)c2c(O)c(Cl)cc(Cl)c2Cl)c(=O)n(C)c1=O,0,-3,6,11*,nt,0
COc1ccc(O)c(/C=N/NC(=S)NCCc2ccccc2)c1,0,-1,4,36*,nt,0
O=C(CCC(=O)OCC(=O)c1ccccc1)Nc1cccc(Cl)c1,-2,-1,0,24*,-3,0
CCOc1ccc(NC2c3ccccc3C(=O)N2Cc2ccco2)cc1 (stereo not given),0,-2,6,5,73*,0
Cc1ccc(N=C2NC(=O)S/C2=C\c2ccco2)cc1,2,2,41,-1,100*,0
O=C(O)Cc1cn(-c2ccccc2)nc1-c1ccccc1,0,-2,3,-2,7,0
Cc1ccnc(NC(=O)CCC(=O)N(CC(=O)NCCc2ccccc2)c2ccccc2F)c1,2,-2,0,1,nt,0
CCOC(=O)[C@]12CCCC=C1N(Cc1ccco1)C(=O)[C@H](CC(=O)N1CCCC1)C2,nt,nt,0,nt,nt,0
Cc1ccc(-c2[nH]ncc2/C=C(\C#N)C(=O)NC2CCCCC2)cc1,0,0,1,-5,72*,0
COc1cc2nc(Nc3cccc(F)c3)nc(N)c2cc1OC,6,6,0,17*,nt,0
O=c1c(O)c(-c2ccccc2)oc2ccccc12,nt,nt,7,0,nt,0
CCOc1ccc(/C=C/C(=O)c2cc(Br)ccc(=O)c2O)cc1,nt,nt,4,-18,91*,0
Cc1cccc(C(=O)OCC(=O)NC(=O)Cc2ccccc2)c1O,0,-3,0,-1,nt,0
Cc1ccc(S(=O)(=O)N2CCCCC2)cc1NC(=O)COC(=O)c1cccc(O)c1,nt,nt,-1,nt,nt,0
O=C1C2ON(c3ccccc3)C(c3ccccc3F)C2C(=O)N1c1ccccc1 (stereo not given),-1,2,4,-14,80*,0
CC1=CC(C)C(COC(=O)CN2CCCCC2)C(C)C1 (stereo not given),0,-7,3,11*,0,0
Cc1cccc(N2CCN(S(=O)(=O)c3cccc4nonc34)CC2)c1C,-2,-1,4,-19,73*,0
CCOC(=O)N/N=C/c1cn(Cc2ccc(Cl)cc2)c2ccccc12,2,2,3,-4,53,0
COC(=O)Cc1ccc(NC(=S)N2CCN(c3ccc(F)cc3)CC2)cc1,nt,nt,33,-8,72*,3
Fc1ccc(NC(=S)N/N=C/c2ccc(F)c(F)c2)cc1,2,2,2,1,25,0
Cc1ccc(NC(=S)Nc2cccc3cnccc23)cc1C,3,0,-1,-2,4,3
O=C1C2=C(C(c3ccccc3)=NCCN2)C(c2cccc([N+](=O)[O-])c2)N1c1ccccc1 (stereo not given),0,1,-1,-1,10,-1
CC(=O)Nc1cccc(NC(=O)Nc2ccc(C(C)=O)cc2)c1,1,2,0,13*,-14,0
Cc1cc(N)c2cc(NC(=O)/C=C/c3ccccc3Cl)ccc2n1,13,6,15,18*,-76,0
Clc1ccc(-c2cc3ccccc3[nH]2)cc1,2,3,37,17*,95*,0
